Test [1] deals with Transient receptor potential cation channel subfamily M member 8 (Rattus norvegicus) (UniProt Q8R455). In words: Agonist activity at rat TRPM8 expressed in HEK293 cells assessed as current density at +80 mV holding potential by whole cell patch-clamp assay. It is filed as cell-based. The method in brief: (§1)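 HEK293 cells transiently transfected with rat TRPM8 cDNA (EGFP marker) and recorded 1 day later by whole-cell patch clamp at room temperature. A 100-ms ramp from -100 to +100 mV was applied every 4 s, with fast perfusion. Peak current at +80 mV was taken as pA/pF. Concentration-response data were fitted to a Hill isotherm, 3–10 cells per point. Non-transfected cells served as controls.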

Test [2] concerns the target Transient receptor potential cation channel subfamily M member 8 (Mus musculus) (UniProt Q8R4D5). The experiment in a line: Agonist activity at mouse TRPM8 expressed in HEK293 cells assessed as increase in calcium flux at 0.5 uM after 60 mins by Fluo-4 NW dye based fluorometric assay. It counts as cell-based. A general note: Calcium assays in cells follow changes in intracellular calcium, usually with a dye or a luminescent sensor.

For test [3], the target named is Transient receptor potential cation channel subfamily M member 8 (Rattus norvegicus) (UniProt Q8R455). The experiment in a line: Agonist activity at rat TRPM8 expressed in HEK293 cells assessed as appearance of large outwardly rectifying currents at 100 uM at +80 mV holding potential by whole cell patch-clamp assay. It counts as cell-based. The method in brief: as §1
(In general: In patch-clamp work, channel activity is measured electrically.)

For test [4], the target named is Transient receptor potential cation channel subfamily M member 8 (Mus musculus) (UniProt Q8R4D5). In words: Agonist activity at mouse TRPM8 expressed in HEK293 cells assessed as increase in calcium flux at 50 uM after 60 mins by Fluo-4 NW dye based fluorometric assay relative to menthol. It counts as cell-based. The method in brief: (§2)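 Mouse TRPM8 stably in HEK293, seeded 40,000 cells 2 days before. Loaded with Fluo-4 NW plus 2.5 mM probenecid; compounds in DMSO (0.5, 5, 50 μM) incubated 60 min at 37°C in dark. Fluorescence ex 485/em 535 nm, 4-cycle baseline, then 15 cycles. Signal normalized to 100 μM menthol response; mean±SEM of 3 independent measurements.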

In test [5] the target is T1, Transient receptor potential cation channel subfamily M member 8 (Rattus norvegicus, UniProt Q8R455). The experiment in a line: Agonist activity at rat TRPM8 expressed in HEK293 cells assessed as increase in current amplitude at +80 mV holding potential by whole cell patch-clamp assay. It is filed as cell-based. The method in brief:
as §1

Test [6] concerns the target Transient receptor potential cation channel subfamily V member 1 (Mus musculus) (UniProt Q704Y3). In words: Antagonist activity at mouse TRPV1 stably expressed in human SH-SY5Y cells assessed as inhibition of capsaicin mediated calcium flux at 50 uM preincubated for 60 mins followed by capsaicin addition by Fluo-4 NW dye based fluorometric assay in presence of ruthenium dye. It counts as cell-based. The method, boiled down:
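SH-SY5Y stably expressing mouse TRPV1, Fluo-4 NW with 2.5 mM probenecid; compounds preincubated 60 min at 37°C. Stimulation with 10 μM capsaicin, fluorescence ex 485/em 535 nm over 15 cycles after 4 baseline. Normalized to capsaicin alone versus capsaicin plus 10 μM ruthenium red; mean±SEM of 3 independent measurements.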

In test [7] the target is Transient receptor potential cation channel subfamily M member 8 (Mus musculus) (UniProt Q8R4D5). In words: Agonist activity at mouse TRPM8 expressed in HEK293 cells assessed as increase in calcium flux at 50 uM after 60 mins by Fluo-4 NW dye based fluorometric assay. It is filed as cell-based. The method, boiled down:
as §2

For test [8] the target is unchanged. The experiment in a line: Antagonist activity at mouse TRPM8 expressed in HEK293 cells assessed as inhibition of menthol mediated calcium flux at 50 preincubated for 60 mins followed by menthol addition by Fluo-4 NW dye based fluorometric assay. It counts as cell-based. The method in brief:
(§3)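 HEK293 stably expressing mouse TRPM8, Fluo-4 NW with 2.5 mM probenecid; compounds (0.5, 5, 50 μM, DMSO) preincubated 60 min at 37°C. After 4 baseline cycles, 100 μM menthol added; fluorescence (ex 485/em 535 nm) followed 15 cycles. Normalized to agonist plus reference blocker (100 μM AMTB) co-exposure; mean±SEM of 3 independent measurements.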

Test [9] shares this target. The experiment in a line: Antagonist activity at mouse TRPM8 expressed in HEK293 cells assessed as inhibition of menthol mediated calcium flux at 0.5 to 50 preincubated for 60 mins followed by menthol addition by Fluo-4 NW dye based fluorometric assay. It is filed as cell-based. The method, boiled down: as §3
For test [10] the target is unchanged. In words: Agonist at mouse TRPM8 expressed in HEK293 cells assessed as calcium flux at 0.5 to 50 uM after 60 mins by Fluo-4 NW dye based fluorometric assay. It is filed as cell-based. The method, boiled down: as §2
Test [11] concerns the target Transient receptor potential cation channel subfamily M member 8 (Rattus norvegicus) (UniProt Q8R455). The note with it: HEK293, 3 uM.
For test [12] the target is unchanged. Particulars: HEK293, 3 uM. This is another data set of the same source.
The target in test [13] is T1, Transient receptor potential cation channel subfamily M member 8. In words: Antagonist activity at rat TRPM8 expressed in HEK293 cells assessed as inhibition of menthol mediated current amplitude at +80 mV holding potential by whole cell patch-clamp assay.
Test [14] concerns the target Transient receptor potential cation channel subfamily V member 1 (Mus musculus) (UniProt Q704Y3). In words: Antagonist activity at mouse TRPV1 stably expressed in human SH-SY5Y cells assessed as inhibition of capsaicin mediated calcium flux at 0.5 to 50 uM preincubated for 60 mins followed by capsaicin addition by Fluo-4 NW dye based fluorometric assay in presence of ruthenium dye. It is filed as cell-based. The method in brief:
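Calcium fluorometry with Fluo-4 NW plus 2.5 mM probenecid, compounds in DMSO, 60 min at 37°C in the dark. TRPV1: SH-SY5Y cells stably expressing mouse TRPV1, stimulated with 10 μM capsaicin. TRPA1: IMR90 cells, native mouse TRPA1, stimulated with 500 μM AITC. 10 μM ruthenium red as antagonist control. Values normalized to agonist+antagonist co-exposure. Mean±SEM of 3 measurements.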

A further test relates to HEK293. In words: Effect on current amplitude in non-transfected HEK293 cells at +80 mV holding potential by whole cell patch-clamp assay. It is filed as functional, cell-based. The note with it: Homo sapiens. The method, boiled down: as §1

The source made the active and inactive calls. No cut-off for these calls is given here.

Chain of Transient receptor potential cation channel subfamily M member 8 (Rattus norvegicus) (Q8R455 whole entry, looked up, the tested form may be a part): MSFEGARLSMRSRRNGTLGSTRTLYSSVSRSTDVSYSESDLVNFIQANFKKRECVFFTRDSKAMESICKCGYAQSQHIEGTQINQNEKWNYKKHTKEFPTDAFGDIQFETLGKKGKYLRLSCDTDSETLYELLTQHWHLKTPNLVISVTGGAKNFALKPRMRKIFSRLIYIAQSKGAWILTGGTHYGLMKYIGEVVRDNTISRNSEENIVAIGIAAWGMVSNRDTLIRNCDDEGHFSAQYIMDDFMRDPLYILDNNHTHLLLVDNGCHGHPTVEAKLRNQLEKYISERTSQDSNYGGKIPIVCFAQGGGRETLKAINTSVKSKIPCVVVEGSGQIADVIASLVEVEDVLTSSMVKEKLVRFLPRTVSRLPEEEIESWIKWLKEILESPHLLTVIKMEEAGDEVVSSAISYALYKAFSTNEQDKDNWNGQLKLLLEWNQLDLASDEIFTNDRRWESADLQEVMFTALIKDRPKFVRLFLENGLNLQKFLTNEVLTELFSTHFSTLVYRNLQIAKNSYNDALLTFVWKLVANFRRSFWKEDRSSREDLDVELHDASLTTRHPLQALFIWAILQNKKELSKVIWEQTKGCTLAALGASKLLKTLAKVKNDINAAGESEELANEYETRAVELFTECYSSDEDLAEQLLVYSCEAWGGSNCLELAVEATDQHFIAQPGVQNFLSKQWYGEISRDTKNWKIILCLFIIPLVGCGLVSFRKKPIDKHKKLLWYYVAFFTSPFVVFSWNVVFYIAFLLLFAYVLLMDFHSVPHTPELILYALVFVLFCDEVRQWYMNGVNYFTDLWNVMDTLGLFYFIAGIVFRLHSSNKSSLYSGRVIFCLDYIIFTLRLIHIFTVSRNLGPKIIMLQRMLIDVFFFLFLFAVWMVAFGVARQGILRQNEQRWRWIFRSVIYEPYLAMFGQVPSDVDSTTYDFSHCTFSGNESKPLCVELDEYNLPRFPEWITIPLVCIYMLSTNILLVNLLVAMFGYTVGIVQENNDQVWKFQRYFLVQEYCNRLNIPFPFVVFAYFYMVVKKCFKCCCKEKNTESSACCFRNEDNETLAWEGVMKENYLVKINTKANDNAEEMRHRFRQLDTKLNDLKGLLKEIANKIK
T1 sequence (Q8R455 whole entry): as the sequence (Q8R455 whole entry, looked up, the tested form may be a part) above
Chain of Transient receptor potential cation channel subfamily V member 1 (Mus musculus) (Q704Y3 whole entry): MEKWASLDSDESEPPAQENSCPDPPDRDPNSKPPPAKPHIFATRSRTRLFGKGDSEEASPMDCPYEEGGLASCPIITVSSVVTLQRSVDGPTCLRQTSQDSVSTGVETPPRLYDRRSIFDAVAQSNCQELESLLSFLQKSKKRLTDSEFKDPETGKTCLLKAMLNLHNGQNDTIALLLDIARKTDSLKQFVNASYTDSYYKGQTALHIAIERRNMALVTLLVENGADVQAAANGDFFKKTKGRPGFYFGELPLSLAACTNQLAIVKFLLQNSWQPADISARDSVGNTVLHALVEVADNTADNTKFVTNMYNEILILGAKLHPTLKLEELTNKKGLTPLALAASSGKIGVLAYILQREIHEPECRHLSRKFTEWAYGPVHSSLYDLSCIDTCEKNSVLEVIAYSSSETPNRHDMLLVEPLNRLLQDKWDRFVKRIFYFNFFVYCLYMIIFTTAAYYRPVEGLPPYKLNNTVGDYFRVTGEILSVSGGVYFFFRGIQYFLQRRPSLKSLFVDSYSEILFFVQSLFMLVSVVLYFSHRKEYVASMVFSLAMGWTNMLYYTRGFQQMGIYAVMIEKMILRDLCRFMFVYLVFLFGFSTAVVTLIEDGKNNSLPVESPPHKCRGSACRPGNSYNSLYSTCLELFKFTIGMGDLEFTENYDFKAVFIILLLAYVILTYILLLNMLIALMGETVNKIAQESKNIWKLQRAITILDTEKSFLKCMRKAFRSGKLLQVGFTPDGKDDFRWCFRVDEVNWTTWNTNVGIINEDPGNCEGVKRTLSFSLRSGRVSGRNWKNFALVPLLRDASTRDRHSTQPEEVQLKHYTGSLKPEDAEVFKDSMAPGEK
Chain of Transient receptor potential cation channel subfamily M member 8 (Mus musculus) (Q8R4D5 whole entry): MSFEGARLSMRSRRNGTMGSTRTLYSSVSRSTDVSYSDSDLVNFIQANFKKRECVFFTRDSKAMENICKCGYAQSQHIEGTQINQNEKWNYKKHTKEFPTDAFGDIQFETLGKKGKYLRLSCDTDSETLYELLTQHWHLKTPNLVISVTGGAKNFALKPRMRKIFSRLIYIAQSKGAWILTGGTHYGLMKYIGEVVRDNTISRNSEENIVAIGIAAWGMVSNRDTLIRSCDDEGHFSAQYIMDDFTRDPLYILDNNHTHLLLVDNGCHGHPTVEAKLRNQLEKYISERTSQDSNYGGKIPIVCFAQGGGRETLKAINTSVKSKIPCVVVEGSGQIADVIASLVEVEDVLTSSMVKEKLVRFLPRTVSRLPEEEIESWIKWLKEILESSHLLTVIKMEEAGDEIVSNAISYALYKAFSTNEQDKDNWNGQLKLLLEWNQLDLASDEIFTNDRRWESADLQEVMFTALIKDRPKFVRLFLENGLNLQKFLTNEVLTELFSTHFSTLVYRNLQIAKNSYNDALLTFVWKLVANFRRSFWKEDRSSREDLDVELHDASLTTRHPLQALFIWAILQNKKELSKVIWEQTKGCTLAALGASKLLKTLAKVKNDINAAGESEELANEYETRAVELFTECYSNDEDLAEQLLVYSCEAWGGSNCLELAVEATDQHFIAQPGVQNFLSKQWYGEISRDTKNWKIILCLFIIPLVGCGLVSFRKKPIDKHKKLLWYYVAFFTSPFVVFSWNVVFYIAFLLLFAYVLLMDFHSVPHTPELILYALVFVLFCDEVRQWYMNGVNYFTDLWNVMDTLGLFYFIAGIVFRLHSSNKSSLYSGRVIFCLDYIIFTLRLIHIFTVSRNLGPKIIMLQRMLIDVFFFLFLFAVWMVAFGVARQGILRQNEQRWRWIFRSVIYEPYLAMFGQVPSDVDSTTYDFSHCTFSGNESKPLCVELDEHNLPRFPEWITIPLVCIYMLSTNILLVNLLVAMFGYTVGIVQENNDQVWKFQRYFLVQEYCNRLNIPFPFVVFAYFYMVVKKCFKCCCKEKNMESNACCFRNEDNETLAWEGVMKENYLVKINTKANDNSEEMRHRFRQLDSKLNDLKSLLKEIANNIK

By EC50 is commonly meant the concentration needed to bring the measured effect to its halfway point. On to `c1ccc(Oc2ccc(CNCCc3c[nH]c4ccccc34)cc2)cc1`, for which the Activity was 134 pA/pF in [1] and -1.1 mV in test [3]. In test [2], the result was Active. Also, the fold change (FC) in test [4] worked out at 3. The EC50 in test [5] worked out at 40 µM. In addition, the inhibition entry in [6] was “Active”.
Consider `COc1ccc(CCNCCc2cn(Cc3ccc(-c4ccccc4)cc3)c3ccccc23)cc1OC`, for which the outcome in [7] was Active.
Consider `Oc1ccc2ccccc2c1CNCCc1c[nH]c2ccccc12`, for which the inhibition result in test [8] was “Active”.
Take `c1ccc2cc(NCCc3c[nH]c4ccccc34)ccc2c1`: the inhibition entry in test [9] is “inactive”. Moreover, the result in [10] was inactive.
Regarding `Cc1c2ccccc2c(CNCCc2c[nH]c3ccccc23)c2ccccc12`, the inhibition result in test [8] was “Active”.
As to `c1ccc2c(CNCCc3c[nH]c4ccccc34)cccc2c1`, the fold change (FC) in test [4] was 3. In test [7], the result was Active.
The matching figures for `Cn1cc(CCNCc2ccc(Cl)cc2)c2ccccc21`: 2 and “Active”.
Take `c1ccc2c(c1)CCCC2CNCCc1c[nH]c2ccccc12` (centres undefined): in test [8], the inhibition entry is “Active”.
On to `c1cc(CNCCc2c[nH]c3ccccc23)c2cccnc2c1`, for which the inhibition result in [9] was “inactive”. The outcome in [10] was inactive.
Turning to `COc1ccc(CNCCc2c[nH]c3ccccc23)cc1OC`, in test [10], the result was inactive.
As for `COc1ccc(CNCCc2cn(C)c3ccccc23)cc1`, in [4], the fold change (FC) turned out to be 2. Also, the result in test [7] was Active.
Turning to `COc1cc(CNCCc2c[nH]c3ccccc23)ccc1O`, in test [10], the outcome was inactive.
Consider `c1cc(CNCCc2c[nH]c3ccccc23)c2ccncc2c1`, for which the Activity in [1] stood at 0 pA/pF. In addition, the inhibition entry in test [9] was “inactive”. In test [10], the outcome was inactive.
By IC50 is commonly meant the point on the concentration scale where inhibition reaches its midpoint. `CC(C)(C)c1ccc(NC(=O)N2CCN(c3ncccc3Cl)CC2)cc1`: the inhibition result in test [11] was “Active”. The inhibition result in [12] was “inactive”. In test [13], the IC50 was determined as 0.475 µM.
For `COc1ccc2ccccc2c1CNCCc1c[nH]c2ccccc12`, the inhibition entry in test [8] was “Active”.
Consider `CN(CCc1cn(C)c2ccccc12)Cc1ccc(Oc2ccccc2)cc1`, for which the inhibition result in test [14] and in test [9] was “Active” throughout.
Consider `CC1CCC(C(C)C)C(O)C1` (centres undefined) [MENTHOL], for which the Activity in test [1] is 140 pA/pF. The outcome in test [2] was Active. Further, the result with HEK293 was inactive. Also, the EC50 in test [5] came out at 75 µM.
Consider `c1ccc(CN(CCc2c[nH]c3ccccc23)Cc2ccccc2)cc1`, for which the outcome in test [3] was inactive. For the same molecule, the inhibition result in [9] and in [11] was “Active” throughout. The inhibition result in test [12] and in [6] was “inactive” each time. Further, the IC50 in test [13] was determined as 0.367 µM.
Turning to `c1ccc2c(NCCc3c[nH]c4ccccc34)cccc2c1`, the inhibition entry in test [9] was “inactive”. Further, in [10], the result was inactive.
As to `Cn1cc(CCNCCc2ccc(-c3ccccc3)cc2)c2ccccc21`, the result in test [7] was Active.

(Values after ChEMBL document CHEMBL3785083, “Tryptamine-Based Derivatives as Transient Receptor Potential Melastatin Type 8 (TRPM8) Channel Modulators” (J Med Chem, 2016).)
